# TbMetRS inhib – Trypanosoma brucei MetRS inhibition; inhibition, % at 11.9 µM; AID 624268; 360,000 tested, 0.4% active; purified T. brucei MetRS, ATP depletion, Kinase-Glo luminescence;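 active means inhibition above a per-plate cutoff of the control wells' mean inhibition plus 3 SD, cut at about 5.5% in these data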
#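 assay system = parasite MetRS enzyme | timing = 15 min preincubation, 2 h reaction, all 25 °C | evaluation = percent inhibition relative to median high and low control wells | medium = HEPES buffer containing pyrophosphatase, BSA, spermine, DTT | compound = single dose, 11.9 µM final nominal, 0.9% final DMSO | detection = Kinase-Glo luminescence, ATP depletion format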
# PLCb3 inh – blocks human PLC-beta3 enzyme activity; Q01970; Purified PLC-beta3, fluorogenic substrate, fluorescence; inhibition, % at 12.2 µM; 370,000 tested, 0.18% active; AID 720704
# sPLA2-III inh – Inhibits HGIII-sPLA2 liposome hydrolysis, primary screen; Q9NZ20; QFRET BODIPY PC-A2 liposome hydrolysis, fluorescence; inhibition, % at 12.2 µM; 370,000 tested, 0.56% active; AID 743126;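 active means inhibition above mean plus 3 SD of compounds lying within the high and low control bounds, cut at about 19% in these data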
# PLC-gamma1 inh – inhibitors of human phospholipase C gamma1; inhibition, % at 12.2 µM; purified PLC-gamma1, fluorogenic substrate, fluorescence; AID 720700; P19174; 370,000 tested, 0.84% active; in the data active means inhibition above about 9.5%
# Target sequence (P19174 whole entry, looked up): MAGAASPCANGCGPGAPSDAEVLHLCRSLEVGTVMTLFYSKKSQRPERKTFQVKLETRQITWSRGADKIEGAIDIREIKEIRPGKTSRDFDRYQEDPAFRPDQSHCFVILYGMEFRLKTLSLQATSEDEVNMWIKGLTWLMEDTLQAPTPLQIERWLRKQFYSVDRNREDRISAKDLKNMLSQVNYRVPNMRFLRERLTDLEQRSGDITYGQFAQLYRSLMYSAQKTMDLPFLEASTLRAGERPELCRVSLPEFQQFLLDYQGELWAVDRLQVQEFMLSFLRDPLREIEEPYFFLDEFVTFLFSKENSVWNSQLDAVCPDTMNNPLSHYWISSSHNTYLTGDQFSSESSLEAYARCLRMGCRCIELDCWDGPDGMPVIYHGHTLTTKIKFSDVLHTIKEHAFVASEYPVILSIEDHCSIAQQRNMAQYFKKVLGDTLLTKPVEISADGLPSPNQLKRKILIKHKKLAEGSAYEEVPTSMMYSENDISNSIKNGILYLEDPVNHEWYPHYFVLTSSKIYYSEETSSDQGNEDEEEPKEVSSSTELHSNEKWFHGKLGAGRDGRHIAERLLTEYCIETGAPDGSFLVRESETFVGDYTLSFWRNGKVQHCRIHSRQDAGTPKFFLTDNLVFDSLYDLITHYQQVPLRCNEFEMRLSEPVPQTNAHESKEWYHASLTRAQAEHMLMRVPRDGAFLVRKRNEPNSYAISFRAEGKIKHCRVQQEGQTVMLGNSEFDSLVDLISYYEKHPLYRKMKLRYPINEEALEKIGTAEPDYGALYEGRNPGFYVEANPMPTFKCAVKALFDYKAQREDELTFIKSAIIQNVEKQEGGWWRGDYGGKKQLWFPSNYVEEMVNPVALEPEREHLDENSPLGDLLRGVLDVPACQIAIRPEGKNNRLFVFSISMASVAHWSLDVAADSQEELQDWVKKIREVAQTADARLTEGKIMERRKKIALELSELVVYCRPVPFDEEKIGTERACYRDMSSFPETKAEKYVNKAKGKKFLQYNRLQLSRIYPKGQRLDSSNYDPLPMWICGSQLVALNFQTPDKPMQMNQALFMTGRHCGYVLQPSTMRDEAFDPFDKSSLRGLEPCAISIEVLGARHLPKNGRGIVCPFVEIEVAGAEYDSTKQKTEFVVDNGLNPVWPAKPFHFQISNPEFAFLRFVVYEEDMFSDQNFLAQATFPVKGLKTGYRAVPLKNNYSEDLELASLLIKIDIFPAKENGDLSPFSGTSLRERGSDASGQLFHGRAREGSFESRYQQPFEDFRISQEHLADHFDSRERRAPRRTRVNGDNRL
# PLCg1 ctr – PLC-gamma1 inhibition, counter-screen for PLC-beta3 hits; shares compounds with PLC-gamma1 inh; purified PLC-gamma1, fluorogenic substrate, fluorescence; inhibition, % at 12.3 µM; 3,300 tested, 3.1% active; in the data active means inhibition above about 9.5%
# PLCb3 confirm – human PLC-beta3 inhibition, confirmation. shares compounds with PLC-gamma1 inh. 3,300 tested, 1% active. inhibition, % at 12.3 µM. purified PLC-beta3, fluorogenic substrate fluorescence
# Hits are given with their value; n = inactive; x = no result shown; ! = repeats disagree. Shown are actives, neighbours in structure and some others; about 1.9% of the full set was active somewhere. Unless noted, no stated cut-off is given here; in the data, active means inhibition above about 11%; inactive means the rest.
SMILES,TbMetRS inhib,PLCb3 inh,sPLA2-III inh,PLC-gamma1 inh,PLCg1 ctr,PLCb3 confirm
O=C(NCCc1c[nH]c2ccccc12)OCc1cn(Cc2cccc(F)c2F)nn1,x,n,n,n,x,x
O=C(OCc1ccccc1)N1CCC2CC1c1ccc(N3CCN(Cc4ccccc4)CC3)cc12 (stereo not given),x,14,n,n,n,n
COc1cc(CNCC(C)C)c(Br)cc1OCC(=O)NCc1ccccc1,n,n,n,n,x,x
COc1ccc(CNCC(O)COc2ccc(C(C)(C)c3ccccc3)cc2)cc1 (stereo not given),n,n,n,11,n,n
Cc1nnsc1C(=O)N/N=C/c1ccccc1,n,n,n,n,x,x
Cc1ccc(S(=O)(=O)N(CCc2ccccc2)CC(=O)N2CCOCC2)cc1,x,n,n,n,x,x
O=C(O)CCC(=O)CCC(=O)c1ccc(Cl)cc1,n,n,n,10.6,n,n
Nc1[nH]c(C(=O)c2ccccc2)c(-c2cccc3ccccc23)c1C(=O)NCc1ccc(F)c(F)c1,x,n,n,n,x,x
Cc1cc(C)cc(NC(=O)NCC(O)COc2ccc([N+](=O)[O-])cc2)c1 (stereo not given),n,n,n,n,x,x
Cc1ccc(S(=O)(=O)N2CCC(C(=O)Nc3nnc(C4CCCC4)s3)CC2)cc1,n,n,n,15,n,n
CC1(c2nnnn2Cc2ccccc2)CN(S(C)(=O)=O)CC(=O)N1Cc1cccs1 (stereo not given),x,n,n,n,x,x
Cc1cccc2c(N=Nc3ccccc3)c(O)[nH]c12,n,n,n,n,x,x
CCSc1ncc(Cl)c(C(=O)Nc2ccccc2Cl)n1,n,n,n,n,x,x
O=C(CN1C(=O)S/C(=C\c2ccc(O)cc2)C1=O)c1ccccc1,n,n,n,n,x,x
COc1cccc(CCNS(=O)(=O)c2c(C)n[nH]c2C)c1,x,n,n,n,x,x
Cc1cccc(OC(C)C(=O)N(Cc2cccs2)C2CCS(=O)(=O)C2)c1C (stereo not given),n,n,n,12.9,n,n
CCOc1ccc(C(=O)Nc2ccc3c(c2)OCCO3)cc1[N+](=O)[O-],n,n,n,10.5,n,n
N#CCNC(=O)C1c2ccccc2Oc2ccccc21,n,n,n,13,n,n
Cc1ccc2nsnc2c1S(=O)(=O)NCCc1c(C)[nH]c2ccc(F)cc12,n,n,n,10.2,n,n
O=C(CCCn1c(=S)[nH]c2ccc(Br)cc2c1=O)NCc1ccccn1,n,n,n,n,x,x
O=C(c1ccc(S(=O)(=O)N2CCCCCC2)cc1)N1CCN(c2ccccc2F)CC1,n,n,n,12.3,n,n
COc1cccc(N2CCN(S(=O)(=O)c3ccc4c(c3)oc(=O)n4C)CC2)c1,n,n,n,11,n,n
CCOC(=O)C1CCN(CC(O)COc2ccc(C(C)(C)CC)cc2)CC1 (stereo not given),n,n,n,12,n,n
O=S1(=O)CC2c3ccccc3CN2CN1C1CCCC1 (stereo not given),x,n,n,n,x,x
Cc1ccc(S(=O)(=O)N/N=C/c2c(F)cccc2Cl)cc1,n,n,n,11,n,n
SMILES,TbMetRS inhib,PLCb3 inh,sPLA2-III inh,PLC-gamma1 inh,PLCg1 ctr,PLCb3 confirm
NC(Cc1ccc(C(F)(F)F)cc1)c1csc(NC(=O)NCCc2ccccc2)n1 (stereo not given),n,n,n,12.0,n,n
CCc1cccc2c(N=O)c(O)[nH]c12,n,n,n,10.9,n,n
CN(C)CCCN(CCCN(C)C)C(=S)Nc1ccc(S(=O)(=O)N2CCOCC2)cc1,n,n,n,10.6,n,n
Cc1ccc(Cn2c(=S)[nH]c3ccccc3c2=O)cc1,n,n,n,n,x,x
CCOC(=O)c1cnn(CCOC(=O)c2cccc(F)c2)c1NC(=O)c1cccc(F)c1,n,n,n,12,n,n
CCc1cccc(NS(=O)(=O)c2c(C)n[nH]c2C)c1,n,n,n,9.8,n,n
COC(=O)c1cccc(OCC(C)CN2CCC(C(O)(c3ccccc3)c3ccccc3)CC2)c1 (stereo not given),x,n,n,n,x,x
O=C(CSc1ccc2nnc(CCNC(=O)c3ccc(F)cc3)n2n1)NCc1ccco1,n,n,n,13.9,n,n
O=C(NCc1ccccc1)[C@H]1CCCN1C(=O)[C@H]1CCCN1C(=O)c1ccc(OC(F)(F)F)cc1,x,n,n,n,x,x
Nn1c(SCC(=O)NC2CCCCC2)nnc1-c1cc(-c2ccc(F)cc2)n[nH]1,x,n,n,n,x,x
CCOC(=O)C1CCN(C(=O)COc2ccc(Br)cc2)CC1,n,n,n,11,n,n
CC(C)Cc1ccc(S(=O)(=O)Nc2cccnc2)cc1,n,n,n,9.8,n,n
Clc1cccc(Cl)c1OCCCCN1CCCCC1,n,n,n,12.3,n,n
c1ccc(CCSc2nnc(-c3cccnc3)n2Cc2ccccc2)cc1,x,n,n,n,x,x
O=C(O)CN1C(=O)C2C3CCC(C3)C2C1=O (stereo not given),n,n,n,14.4,n,n
CN1CCN(C2=C(NS(=O)(=O)c3cccs3)C(=O)c3ccccc3C2=O)CC1,n,n,n,n,x,x
CCCCCc1ccc(-c2n[nH]c(=O)c3ccccc23)cc1,x,n,n,n,x,x
Cc1ccc(N2CN(Cc3cccnc3)CNC2=S)c(C)c1,n,n,n,n,x,x
CC(C)(C)c1ccc(OCC(O)CN2CCN(C(=O)c3ccccc3)CC2)cc1 (stereo not given),n,n,n,14,n,n
C[C@@H]1C=CCCO[C@]12C(=O)N(Cc1ccccc1C(F)(F)F)c1ccccc12,x,n,n,n,x,x
Oc1ccc(N=Nc2ccccc2-c2nn[nH]n2)c(O)c1,n,n,n,12,n,n
CCCCn1c(CCCNC(=O)c2ccco2)nc2ccccc21,n,n,n,12.1,n,n
Cc1ccc(-c2c[n+](Cc3cccc(Cl)c3)c3n2CCC3)cc1,n,n,n,n,x,x
CC1CCN(C(=O)CSc2nc3c(cnn3-c3ccccc3)c(=O)[nH]2)CC1,n,n,n,n,x,x
COc1ccc([N+](=O)[O-])cc1NS(=O)(=O)c1cc(C(=O)O)ccc1OC,n,n,n,9.5,n,n
O=C1C(NS(=O)(=O)c2cccs2)=C(N2CCOCC2)C(=O)c2ccccc21,n,n,n,9.8,n,n
COCCNC(=S)N1C[C@H]2CON(C)[C@H]2C[C@H]1c1ccccc1Br,x,n,n,9.7,n,n

# High-throughput results (PubChem)
